# Source: the M2OR odorant receptor database
# How the values were obtained:
# Conditions in all cases: stereoisomer not certain
# UniProt A2ATE5 = target: T1, UniProt A2ATE5
# T1 sequence (whole entry): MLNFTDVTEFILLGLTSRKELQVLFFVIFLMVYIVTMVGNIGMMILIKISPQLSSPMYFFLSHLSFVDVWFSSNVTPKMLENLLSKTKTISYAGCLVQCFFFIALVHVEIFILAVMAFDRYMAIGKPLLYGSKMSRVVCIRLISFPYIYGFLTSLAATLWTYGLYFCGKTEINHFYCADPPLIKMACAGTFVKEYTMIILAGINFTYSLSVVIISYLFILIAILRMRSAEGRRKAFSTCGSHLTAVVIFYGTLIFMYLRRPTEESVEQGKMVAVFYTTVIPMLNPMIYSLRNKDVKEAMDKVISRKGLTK
# Procedure, shortened: (§1)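 Values were gathered from published papers (main text and supplementary material), with extra details requested from the original authors when needed, and checked for typos and inconsistencies. Each receptor–molecule pair is called responsive (active) if the original authors judged the measured signal statistically different from baseline, and non-responsive (inactive) otherwise. Assay methods varied by source, often transient mammalian cell-line luciferase assays. Recorded details include cell line, G-protein, co-transfected protein and tags.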
# UniProt A2AVB0 = target: T2, UniProt A2AVB0
# T2 sequence (whole entry): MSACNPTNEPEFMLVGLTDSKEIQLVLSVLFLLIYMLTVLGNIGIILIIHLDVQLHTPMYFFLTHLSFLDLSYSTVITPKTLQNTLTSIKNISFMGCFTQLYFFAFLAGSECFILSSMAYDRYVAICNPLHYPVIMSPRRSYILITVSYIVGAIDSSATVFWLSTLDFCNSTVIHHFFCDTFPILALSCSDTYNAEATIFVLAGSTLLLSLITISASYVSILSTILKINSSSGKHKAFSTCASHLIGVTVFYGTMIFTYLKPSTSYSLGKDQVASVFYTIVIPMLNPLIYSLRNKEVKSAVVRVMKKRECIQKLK
# Procedure, shortened: as §1
# UniProt A2AVB5 = target: T3, UniProt A2AVB5
# T3 sequence (whole entry): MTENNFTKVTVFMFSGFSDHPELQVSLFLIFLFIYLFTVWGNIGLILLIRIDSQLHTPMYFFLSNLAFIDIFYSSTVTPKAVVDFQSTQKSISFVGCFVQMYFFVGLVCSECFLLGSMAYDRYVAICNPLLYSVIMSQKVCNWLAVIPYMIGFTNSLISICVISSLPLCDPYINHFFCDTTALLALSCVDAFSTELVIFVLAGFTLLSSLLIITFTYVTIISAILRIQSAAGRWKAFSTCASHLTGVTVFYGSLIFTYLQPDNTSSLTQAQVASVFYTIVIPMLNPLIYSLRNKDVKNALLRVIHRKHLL
# Procedure, shortened: as §1
# UniProt B2RVX8 = target: T4, UniProt B2RVX8
# T4 sequence (whole entry): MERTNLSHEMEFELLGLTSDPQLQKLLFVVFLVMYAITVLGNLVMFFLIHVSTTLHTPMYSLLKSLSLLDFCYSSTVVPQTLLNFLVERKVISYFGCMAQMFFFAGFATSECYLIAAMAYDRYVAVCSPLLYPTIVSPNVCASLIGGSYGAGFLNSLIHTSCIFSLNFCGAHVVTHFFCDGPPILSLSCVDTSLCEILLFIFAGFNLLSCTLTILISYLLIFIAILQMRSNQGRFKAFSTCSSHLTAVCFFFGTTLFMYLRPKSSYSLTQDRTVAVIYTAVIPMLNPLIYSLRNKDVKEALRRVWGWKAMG
# Procedure, shortened: as §1
# UniProt E9PVX1 = target: T5, UniProt E9PVX1
# T5 sequence (whole entry): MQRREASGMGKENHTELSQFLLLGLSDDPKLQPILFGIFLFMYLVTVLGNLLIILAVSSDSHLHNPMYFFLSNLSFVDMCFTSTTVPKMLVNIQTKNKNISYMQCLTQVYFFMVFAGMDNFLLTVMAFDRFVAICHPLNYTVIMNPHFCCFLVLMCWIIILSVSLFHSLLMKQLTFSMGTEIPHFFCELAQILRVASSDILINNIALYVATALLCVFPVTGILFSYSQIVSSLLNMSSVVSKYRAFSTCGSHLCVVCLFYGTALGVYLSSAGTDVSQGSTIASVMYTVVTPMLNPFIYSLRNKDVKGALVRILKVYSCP
# Procedure, shortened: as §1
# UniProt E9PZ66 = target: T6, UniProt E9PZ66
# T6 sequence (whole entry): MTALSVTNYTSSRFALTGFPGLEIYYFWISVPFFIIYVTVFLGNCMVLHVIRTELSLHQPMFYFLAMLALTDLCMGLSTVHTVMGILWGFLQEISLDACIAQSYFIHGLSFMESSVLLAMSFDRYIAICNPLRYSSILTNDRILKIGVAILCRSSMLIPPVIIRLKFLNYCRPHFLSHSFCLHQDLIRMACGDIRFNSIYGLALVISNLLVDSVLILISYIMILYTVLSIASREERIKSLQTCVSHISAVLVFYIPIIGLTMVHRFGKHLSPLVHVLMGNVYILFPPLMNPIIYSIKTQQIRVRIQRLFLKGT
# Procedure, shortened: as §1
# UniProt E9Q4X7 = target: T7, UniProt E9Q4X7
# T7 sequence (whole entry): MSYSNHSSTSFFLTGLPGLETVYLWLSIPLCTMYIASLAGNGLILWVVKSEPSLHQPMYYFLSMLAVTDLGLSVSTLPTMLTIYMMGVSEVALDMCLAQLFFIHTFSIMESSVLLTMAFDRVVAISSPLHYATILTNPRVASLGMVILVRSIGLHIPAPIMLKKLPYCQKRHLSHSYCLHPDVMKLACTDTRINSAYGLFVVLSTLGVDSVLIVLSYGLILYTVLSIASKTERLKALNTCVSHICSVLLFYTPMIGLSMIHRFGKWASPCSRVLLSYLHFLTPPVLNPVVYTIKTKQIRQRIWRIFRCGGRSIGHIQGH
# Procedure, shortened: as §1
# UniProt E9Q546 = target: T8, UniProt E9Q546
# T8 sequence (whole entry): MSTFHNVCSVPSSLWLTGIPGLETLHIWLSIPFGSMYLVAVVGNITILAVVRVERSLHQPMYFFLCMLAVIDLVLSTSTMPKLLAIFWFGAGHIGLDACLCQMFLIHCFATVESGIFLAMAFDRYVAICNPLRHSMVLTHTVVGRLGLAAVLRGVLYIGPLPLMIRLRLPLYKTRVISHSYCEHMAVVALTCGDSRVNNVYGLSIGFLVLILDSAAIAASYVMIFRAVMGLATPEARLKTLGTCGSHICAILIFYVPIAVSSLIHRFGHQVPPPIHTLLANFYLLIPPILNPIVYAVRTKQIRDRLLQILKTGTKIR
# Procedure, shortened: as §1
# UniProt E9Q6Z7 = target: T9, UniProt E9Q6Z7
# T9 sequence (whole entry): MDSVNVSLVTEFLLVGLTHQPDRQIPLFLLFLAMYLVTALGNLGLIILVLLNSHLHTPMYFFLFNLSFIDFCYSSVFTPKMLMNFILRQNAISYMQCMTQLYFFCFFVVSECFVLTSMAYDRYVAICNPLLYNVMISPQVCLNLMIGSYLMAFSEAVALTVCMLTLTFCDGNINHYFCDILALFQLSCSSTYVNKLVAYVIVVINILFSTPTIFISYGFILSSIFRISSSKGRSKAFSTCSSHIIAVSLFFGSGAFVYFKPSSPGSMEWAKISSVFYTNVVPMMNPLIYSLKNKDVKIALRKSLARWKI
# Procedure, shortened: as §1
# UniProt K7N609 = target: T10, UniProt K7N609
# T10 sequence (whole entry): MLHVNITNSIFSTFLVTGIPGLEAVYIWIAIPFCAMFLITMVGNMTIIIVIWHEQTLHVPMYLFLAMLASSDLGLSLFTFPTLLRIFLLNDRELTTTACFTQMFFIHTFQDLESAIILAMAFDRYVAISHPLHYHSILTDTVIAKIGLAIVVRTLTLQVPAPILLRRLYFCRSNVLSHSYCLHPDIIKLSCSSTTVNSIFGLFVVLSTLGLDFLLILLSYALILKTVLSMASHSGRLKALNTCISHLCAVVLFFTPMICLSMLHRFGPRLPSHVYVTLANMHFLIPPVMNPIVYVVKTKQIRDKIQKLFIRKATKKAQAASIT
# Procedure, shortened: as §1
# UniProt E1BM68 = target: T11, UniProt E1BM68
# T11 sequence (whole entry): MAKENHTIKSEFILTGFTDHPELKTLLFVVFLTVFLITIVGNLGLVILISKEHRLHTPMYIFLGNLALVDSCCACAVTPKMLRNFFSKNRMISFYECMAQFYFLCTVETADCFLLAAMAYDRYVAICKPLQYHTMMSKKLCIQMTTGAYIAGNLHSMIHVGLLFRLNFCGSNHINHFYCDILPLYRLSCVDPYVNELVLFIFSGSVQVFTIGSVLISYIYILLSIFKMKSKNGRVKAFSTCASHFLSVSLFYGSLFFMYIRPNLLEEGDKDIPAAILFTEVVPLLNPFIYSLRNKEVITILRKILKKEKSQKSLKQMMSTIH
# Procedure, shortened: as §1
# UniProt E9QAT7 = target: T12, UniProt E9QAT7
# T12 sequence (whole entry): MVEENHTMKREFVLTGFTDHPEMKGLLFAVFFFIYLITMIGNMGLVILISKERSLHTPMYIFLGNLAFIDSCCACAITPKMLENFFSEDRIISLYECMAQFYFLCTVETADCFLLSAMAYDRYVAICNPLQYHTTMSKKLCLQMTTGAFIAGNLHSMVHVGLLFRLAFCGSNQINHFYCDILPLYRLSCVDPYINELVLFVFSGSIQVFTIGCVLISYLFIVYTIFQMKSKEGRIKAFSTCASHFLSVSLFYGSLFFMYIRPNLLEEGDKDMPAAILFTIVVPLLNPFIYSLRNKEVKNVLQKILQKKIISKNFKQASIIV
# Procedure, shortened: as §1
Compound,odorant receptor agonist call (UniProt A2ATE5),odorant receptor agonist call (UniProt A2AVB0),odorant receptor agonist call (UniProt A2AVB5),odorant receptor agonist call (UniProt B2RVX8),odorant receptor agonist call (UniProt E9PVX1),odorant receptor agonist call (UniProt E9PZ66),odorant receptor agonist call (UniProt E9Q4X7),odorant receptor agonist call (UniProt E9Q546),odorant receptor agonist call (UniProt E9Q6Z7),odorant receptor agonist call (UniProt K7N609),odorant receptor agonist call (UniProt E1BM68),odorant receptor agonist call (UniProt E9QAT7)
COc1cc(C(=O)O)ccc1O,inactive,inactive,inactive,inactive,inactive,inactive,active,inactive,inactive,active,,
CC(=O)Oc1ccccc1,inactive,inactive,inactive,inactive,inactive,inactive,inactive,inactive,inactive,inactive,,
CC12CCC(CC1=O)C2(C)C (configuration not stated),inactive,inactive,inactive,inactive,inactive,inactive,inactive,inactive,inactive,inactive,,
CCc1nccnc1CC,inactive,inactive,,,inactive,inactive,inactive,inactive,inactive,,active,active
CCSCC,inactive,inactive,,,inactive,inactive,inactive,inactive,inactive,,,
CCCCCC(=Cc1ccccc1)C(OC)OC,inactive,inactive,,,inactive,inactive,inactive,inactive,inactive,,,
CCCCCCC(C)O (configuration not stated),inactive,inactive,,,inactive,inactive,inactive,inactive,active,,,
CCCCOC=O,inactive,inactive,inactive,inactive,inactive,inactive,inactive,inactive,inactive,inactive,,
CCSSCC,inactive,inactive,,,inactive,inactive,inactive,inactive,inactive,,,
CC1(C)CC(=O)CC(=O)C1,inactive,inactive,,,inactive,inactive,inactive,inactive,inactive,,,
COc1cnccn1,inactive,inactive,,,inactive,inactive,inactive,inactive,inactive,,active,inactive
CC(=O)C1(C)CC2=C(CCCC2(C)C)CC1C (configuration not stated),inactive,inactive,,,inactive,inactive,inactive,inactive,inactive,,,
CCCCCCCCCCOC(C)=O,inactive,inactive,,,inactive,inactive,inactive,inactive,inactive,,,
